# Reference: ChEMBL document CHEMBL3745620, “Design and Synthesis of DiselenoBisBenzamides (DISeBAs) as Nucleocapsid Protein 7 (NCp7) Inhibitors with anti-HIV Activity” (J Med Chem, 2015)
# The source made the active and inactive calls. The rule behind the calls is not given here.
# Experiments:
# [1] = tested on: Human immunodeficiency virus 2; experiment: Antiviral activity against HIV2 ROD infected in human MT4 cells assessed as protection against virus-induced cytopathic effect after 5 days by MTT assay; format: functional, organism-based; details: Human immunodeficiency virus 2, ISOLATE ROD, MT4, 120 h
# In short: (§1)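 MT-4 cells in RPMI 1640 with 10% heat-inactivated FCS, resuspended at 6 x 10^5 cells/ml. Compounds added at start in serial 5-fold dilutions, triplicate wells, to mock- and virus-infected cells (100-300 CCID50 per well). After 5 days, viability by MTT reduction (OD540). […] Mean ± SD, at least two experiments.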
# [2] = tested on: Human immunodeficiency virus 1; experiment: Antiviral activity against HIV1 3B infected in human MT4 cells assessed as inhibition of viral replication by measuring p24 Ag production at 2 ug/ml measured at 31 hrs post infection by ELISA; format: functional, organism-based
# In short: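 MT-4 cells infected with HIV-1 IIIB at m.o.i. 0.5, 1 h adsorption, then seeded at 45,000 cells/well at 37°C. Compound added at times from 0 to 25 h post-infection. Read-out was p24 in supernatant by ELISA at 31 h post-infection.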
# [3] = tested on: Human immunodeficiency virus 1; experiment: Antiviral activity against HIV1 3B infected in human MT4 cells assessed as protection against virus-induced cytopathic effect after 5 days by MTT assay; format: functional, organism-based; details: Human immunodeficiency virus 1, 3B, MT4, 120 h; in short: as §1
# [4] = Selectivity index, ratio of CC50 for human MT4 cells to EC50 for HIV-2 ROD; format: toxicity, cell-based; details: read-out: Ratio CC50/EC50
# In short: (§2)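 Compounds added at start in serial 5-fold dilutions, triplicate wells, to mock- and virus-infected cells (100-300 CCID50 per well). After 5 days, viability by MTT reduction (OD540). Mean ± SD, at least two experiments.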
# [5] = Cytotoxicity against human MT4 cells assessed as cell viability after 5 days by MTT assay; format: cell-based; in short: as §2
# [6] = Selectivity index, ratio of CC50 for human MT4 cells to EC50 for HIV1 3B; format: toxicity, cell-based; details: read-out: Ratio CC50/EC50; in short: as §2
# [7] = tested on: HuT78; experiment: Inhibition of NCp7 of HIV1 3B persistently infected in HUT78 cells assessed as accumulation of unprocessed Gag polyprotein after 43 hrs by Western blot analysis; format: cell-based; details: Human immunodeficiency virus 1
# In short: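 Washed HuT-78(IIIB) cells (2x10^5 in 1 ml) treated with compound for 43 h at 37°C. Virions pelleted from clarified supernatant (36,670 g, 2 h, 4°C), lysed, run on SDS-PAGE and transferred to PVDF. Blot probed with mouse anti-p24 (1:5000), then HRP anti-mouse (1:2500), with chemiluminescent detection.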
# [8] = Antiviral activity against nevirapine-resistant SIV mac251 infected in human MT4 cells; format: functional, cell-based; details: Simian immunodeficiency virus
# In short: (§3)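 MT-4 cells in RPMI 1640 with 10% heat-inactivated FCS were infected at the start of the experiment, with compound added across serial 5-fold dilutions in triplicate wells. Cells were seeded at 6 x 10^5 cells/ml. After 5 days, protection against virus-induced cytopathic effect was read by MTT reduction at OD540. […] Values are means ± SD of at least two experiments.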
# [9] = tested on: Human immunodeficiency virus 1; experiment: Antiviral activity against HIV1 3B persistently infected in HUT78 cells assessed as reduction of p24 production after 43 hrs by ELISA; format: functional, organism-based; details: Human immunodeficiency virus 1, 3B, HuT78, 43 h
# In short: (§4)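 Chronically HIV-1 IIIB-infected HuT-78 cells washed four times in PBS to remove free virions and seeded at 2 × 10^5 cells/well with 7 serial 5-fold compound dilutions for 43 h at 37°C. Supernatant p24 measured by ELISA. Cytotoxicity was run in parallel by MTT plus microscopy. SI = CC50/EC50. Mean ± SD, ≥2 experiments.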
# [10] = tested on: Human immunodeficiency virus 1; experiment: Antiviral activity against NNRTI-resistant HIV1 RES056 harboring reverse transcriptase K103N/181C double mutant infected in human MT4 cells; format: functional, organism-based; details: Human immunodeficiency virus 1, RES056, MT4; in short: as §3
# [11] = Cytotoxicity against human HUT78 cells assessed as reduction in cell viability after 5 days by MTT assay; format: cell-based
# [12] = tested on: Human immunodeficiency virus 1; experiment: Antiviral activity against NRTI/NNRTI-resistant HIV1 L6 harboring reverse transcriptase V75I/F77L/K103N/F116Y/Q151M/M184V mutant infected in human MT4 cells; format: functional, organism-based; details: Human immunodeficiency virus 1, L6, MT4; in short: as §3
# [13] = Selectivity index, ratio of CC50 for human HUT78 cells to EC50 for HIV1 3B; format: toxicity, cell-based; details: read-out: Ratio CC50/EC50; in short: as §4
# [14] = tested on: Human immunodeficiency virus 1; experiment: Antiviral activity against AZT-resistant HIV1 ADP/141 harboring reverse transcriptase D67N/K70R/T215F/K219Q mutant infected in human MT4 cells; format: functional, organism-based; details: Human immunodeficiency virus 1, ADP/141, MT4; in short: as §3
# [15] = tested on: Human immunodeficiency virus 1; experiment: Antiviral activity against ritonavir-resistant HIV1 3B/RIT infected in human MT4 cells; format: functional, organism-based; details: Human immunodeficiency virus 1, 3B/RIT; in short: as §3
# [16] = tested on: Human immunodeficiency virus 1; experiment: Antiviral activity against ritonavir-resistant HIV1 B12 harboring […] L10I/I15V/I54V/L63P/V82A/I85V mutant infected in human MT4 cells; format: functional, organism-based; details: Human immunodeficiency virus 1, B12, MT4; in short: as §3
SMILES,EC50 [1] [µM],inhibition [2],EC50 [3] [µM],selectivity ratio [4],CC50 at 120 h [5] [µM],selectivity ratio [6],inhibition [7],EC50 [8] [µM],EC50 [9] [µM],EC50 [10] [µM],CC50 at 120 h [11] [µM],EC50 [12] [µM],selectivity ratio [13],EC50 [14] [µM],EC50 [15] [µM],EC50 [16] [µM]
CCOC(=O)CC[C@H](NC(=O)c1ccccc1[Se][Se]c1ccccc1C(=O)N[C@@H](CCC(=O)OCC)C(=O)OCC)C(=O)OCC,≥ 0.72,Active,≥ 0.67,≤ 4,2.8,≤ 4,–,–,–,–,–,–,–,–,–,–
O=C(O)C[C@H](NC(=O)c1ccccc1[Se][Se]c1ccccc1C(=O)N[C@@H](CC(=O)O)C(=O)O)C(=O)O,> 151,Active,> 151,< 1,151,< 1,Dose-dependent effect,–,–,–,–,–,–,–,–,–
NS(=O)(=O)c1ccc(OC(=O)c2ccccc2[Se][Se]c2ccccc2C(=O)Oc2ccc(S(N)(=O)=O)cc2)cc1,> 18.6,Active,> 18.6,< 1,18.6,< 1,Dose-dependent effect,–,–,–,–,–,–,–,–,–
COC(=O)C[C@H](NC(=O)c1ccccc1[Se][Se]c1ccccc1C(=O)N[C@@H](CC(=O)OC)C(=O)OC)C(=O)OC,≥ 2.75,Active,≥ 3.17,≤ 3,9.74,≤ 3,–,–,–,–,–,–,–,–,–,–
CCOC(=O)CNC(=O)c1ccccc1[Se][Se]c1ccccc1C(=O)NCC(=O)OCC,0.74,Active,0.91,9,6.26,7,–,–,–,–,–,–,–,–,–,–
COC(=O)[C@H](C)NC(=O)c1ccccc1[Se][Se]c1ccccc1C(=O)N[C@@H](C)C(=O)OC,1.94,Active,3.17,8,15.8,5,–,–,–,–,–,–,–,–,–,–
Cc1ccnc2c1NC(=O)c1cccnc1N2C1CC1 [NEVIRAPINE],> 15,–,0.28,–,> 15,> 60,–,> 15,0.26,> 15,> 14,> 15,–,–,–,–
O=C(O)[C@@H]1CCCN1C(=O)c1ccccc1[Se][Se]c1ccccc1C(=O)N1CCC[C@H]1C(=O)O,> 152,Active,> 152,< 1,152,< 1,Dose-dependent effect,–,–,–,–,–,–,–,–,–
NS(=O)(=O)c1ccc(NC(=O)c2ccccc2[Se][Se]c2ccccc2C(=O)Nc2ccc(S(N)(=O)=O)cc2)cc1,3.03,Active,2.82,6,17.4,6,Dose-dependent effect,–,8.25,–,> 35,–,> 4,–,–,–
Cc1cn([C@H]2C[C@H](N=[N+]=[N-])[C@@H](CO)O2)c(=O)[nH]c1=O [ZIDOVUDINE],0.008,–,0.01,> 935,> 7.48,> 748,Dose-dependent effect,–,–,–,–,> 7.48,–,0.03,–,–
COC(=O)[C@@H]1CCCN1C(=O)c1ccccc1[Se][Se]c1ccccc1C(=O)N1CCC[C@H]1C(=O)OC,4.56,Active,≥ 4.32,2,10.1,≤ 2,–,–,–,–,–,–,–,–,–,–
C[C@H](NC(=O)c1ccccc1[Se][Se]c1ccccc1C(=O)N[C@@H](C)C(=O)O)C(=O)O,5.38,Active,10.3,26,138,13,Dose-dependent effect,–,–,–,–,–,–,–,–,–
CC(C)[C@H](NC(=O)c1ccccc1[Se][Se]c1ccccc1C(=O)N[C@H](C(=O)O)C(C)C)C(=O)O,14.3,Active,13.9,9,136,10,Dose-dependent effect,–,–,–,–,–,–,–,–,–
CC(C)c1nc(CN(C)C(=O)N[C@H](C(=O)N[C@@H](Cc2ccccc2)C[C@H](O)[C@H](Cc2ccccc2)NC(=O)OCc2cncs2)C(C)C)cs1 [RITONAVIR],0.14,Active,0.09,–,–,–,Dose-dependent effect,0.14,29,–,–,–,–,–,2.77,1.28
CC[C@H](C)[C@H](NC(=O)c1ccccc1[Se][Se]c1ccccc1C(=O)N[C@H](C(=O)OC)[C@@H](C)CC)C(=O)OC,≥ 1.25,Active,0.84,≤ 2,2.99,4,–,–,–,–,–,–,–,–,–,–
O=C(O)CNC(=O)c1ccccc1SSc1ccccc1C(=O)NCC(=O)O,> 58.1,Active,> 58.1,< 1,58.1,< 1,–,–,–,–,–,–,–,–,–,–
CC1CNC(=O)c2ccccc2SSc2ccccc2C(=O)N1 (stereo unspecified),–,–,–,–,–,–,Dose-dependent effect,–,> 7.5,–,> 7.5,–,> 54,–,–,–
NS(=O)(=O)c1ccc(NC(=O)c2ccccc2SSc2ccccc2C(=O)Nc2ccc(S(N)(=O)=O)cc2)cc1,0.56,–,3.04,30,10.5,6,–,–,2.66,–,18.4,–,6.9,–,–,–
NS(=O)(=O)c1ccc(NC(=O)c2cccnc2[Se][Se]c2ncccc2C(=O)Nc2ccc(S(N)(=O)=O)cc2)cc1,≥ 3.11,Active,3.77,≤ 6,19.2,5,Dose-dependent effect,–,–,–,–,–,–,–,–,–
